This is an account of results in publication PMC2859510 (The Journal of Biological Chemistry, 2010).

pIC50: −log10 of the molar value. “Also recorded” adds a separate entry of the source. Where no end group is shown, it is not given here.

One experiment concerns the target GST-NEMO-(2–200) (UniProt Q9Y6K9). The experiment in a line: AlphaScreen or HTRF.
Another experiment concerns NEMO-IKK-2 interactions. Briefly: In situ proximity ligation assay, NEMO-IKK-2 interactions in RASF. The settings on record: data not shown. Type of experiment: cell-based, patients with rheumatoid arthritis. The method, boiled down: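 RASF on culture slides (2.5 × 10^4 cells/well, DMEM 10% FBS, overnight 37 °C) were moved to serum-free DMEM with 1% DMSO or test compound for 30 min. Cells were fixed (4% paraformaldehyde), permeabilized (0.1% Triton X-100), and blocked. They were then incubated overnight at 4 °C with anti-NEMO plus anti-IKK-2 Abs, then with oligonucleotide-linked probes (1 h, 37 °C), followed by ligation and amplification. Counterstained with Hoechst and imaged at ×20; signals/cell averaged per image.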

Experiment [1] concerns the target GST-NEMO-(2–200) and IKK-2-FLAG (Homo sapiens, UniProt Q9Y6K9). Briefly: Alphascreen binding assay, recombinant NEMO and IKK-2. The settings on record: pH 7.4, read-out: inhibition of NEMO-IKK-2 interaction at 100 μM, Alphascreen. The method, boiled down:
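GST-NEMO-(2–200) (2 nM) and C-terminal FLAG-tagged full-length IKK-2 (2 nM) were incubated 30 min at room temperature in buffer containing 50 mM HEPES pH 7.4, 0.01% BSA, 0.0005% Tween 20 and 1 mM DTT. Unlabeled competitor peptides were titrated in for 30 min. Glutathione donor and anti-FLAG acceptor beads were added, overnight at room temperature, then Alphascreen read. Mean ± S.E. of four independent experiments.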
(In Alpha technology, singlet oxygen from a donor bead excites a nearby acceptor bead.)

The subject of experiment [2] is NF-κB reporter gene. The conditions noted are these: proinflammatory stimuli (TNF-α); cited from earlier work.
The subject of another experiment is LPS-stimulated PBMC. The experiment in a line: LPS-induced TNF-α and IL-6 production in PBMC. Type of experiment: cell-based, human. The settings on record: pretreated 2 h, 10 ng/ml LPS 18 h, IKK-2 11-mer, Fig. 1A/data not shown. The method, boiled down: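 PBMC were Ficoll-isolated from heparinized healthy-donor blood and kept in DMEM with 5% endotoxin-free FBS and pen/strep. They were plated at 2.5 × 10^5 cells/well and given rising peptide doses for 2 h. Then 10 ng/ml LPS or vehicle was added for 18 h, at 1% DMSO final. TNF-α and IL-6 were read by MSD, IC50 fitted, and viability checked by Alamar Blue. Data are % of LPS-stimulated cells, mean ± S.D.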

For the next experiment, the system named is IRAK-1, TAK-1, IκBα, p65. The experiment in a line: NF-κB signaling intermediates in IL-1β-stimulated RASF. The class given is cell-based, patients with rheumatoid arthritis. The conditions noted are these: then 1 ng/ml IL-1β 10 min; for IRAK-1 fate (disappearance of band) / TAK-1 phosphorylation: 30 min. The method, boiled down:
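Fibroblasts were given peptide for 30 min, then 1 ng/ml IL-1β for 10 min at 37 °C. Lysis used Tris pH 7.6 / NaCl / 0.5% NP-40 buffer with protease and phosphatase inhibitors, with protein measured by Bradford. Blots were run by SDS-PAGE and PVDF transfer, with primary Abs 2 h at 25 °C (anti-IRAK-1, anti-phospho-TAK-1, anti-p65) and secondary Ab 1 h. Tubulin served as loading control.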

For experiment [3], the system named is NF-κB reporter gene. The conditions noted are these: cited from earlier work.
For the next experiment, the system named is unstimulated PBMC. Briefly: Basal TNF-α and IL-6 production in PBMC. The class given is cell-based, human. The conditions noted are these: pretreated 2 h, vehicle 18 h, IKK-2 11-mer. The procedure, abridged: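 Human PBMC from heparinized healthy-donor blood were isolated by Ficoll, plated at 2.5 × 10^5 cells/well in DMEM with 5% endotoxin-free FBS and penicillin/streptomycin. Cells were pretreated 2 h with increasing test compound concentrations, then given vehicle for 18 h (1% DMSO final). TNF-α and IL-6 were measured by MSD; cytotoxicity by Alamar Blue. Expressed as % of untreated cells; mean ± S.D., ≥3 determinations.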

In a further experiment the test system is IL-1β-stimulated RASF. The experiment in a line: IL-1β-induced IL-6 production in RASF. Type of experiment: cell-based, patients with rheumatoid arthritis. The conditions noted are these: pretreated 2 h, 1 ng/ml IL-1β 18 h, 1% serum, IKK-2 11-mer. The method, boiled down: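 Fibroblasts were grown in high-glucose DMEM with 15% defined bovine serum and 50 μg/ml gentamicin. They were seeded at 1.5 × 10^4 cells/well, attached overnight, then moved to DMEM with 1% serum. Cells got rising peptide doses for 2 h, then 1 ng/ml IL-1β for 18 h. Secreted IL-6 was read by MSD, IC50 fitted, and viability checked by Alamar Blue. Data are % of stimulated cells, mean ± S.D. of ≥3 determinations.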

The next experiment deals with NEMO-IKK-2 complex. Briefly: Immunoprecipitation of the IKK complex with anti-NEMO from RASF. Type of experiment: cell-based, patients with rheumatoid arthritis. The settings on record: 150 μM WT or mutant peptide, 30 min, then 1 ng/ml IL-1β 10 min; IKK-2 11-mer. The procedure, abridged:
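Fibroblasts were given 150 μM WT or mutant peptide for 30 min, then 1 ng/ml IL-1β for 10 min at 37 °C. Cells were lysed in 20 mM Tris pH 7.6, 150 mM NaCl, 0.5% NP-40, PMSF, protease and phosphatase inhibitors. From 50 μg lysate, the complex was pulled down with anti-NEMO mAb for 1 h, then Protein A beads for 1 h. Precipitates and inputs were blotted under reducing SDS-PAGE and read by infrared imaging. Runs were repeated 2–4 times.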

The test system of experiment [4] is bovine nasal cartilage explant cultures. Type of experiment: cell-based. The settings on record: data not shown.
Another experiment has as its system IKK-2 (Ser^181); IκBα. The class given is cell-based, patients with rheumatoid arthritis. The settings on record: RASF, peptide 1 h before 1 ng/ml IL-1β 10 min; IKK-2 11-mer. The method, boiled down: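 Rheumatoid arthritis synovial fibroblasts were exposed to peptide for 1 h, then to 1 ng/ml IL-1β for 10 min. The same lysates also served the kinase assay. Proteins were separated by SDS-PAGE and transferred to PVDF. Membranes were probed 2 h at 25 °C with anti-phospho-IKK-1(Ser180)/IKK-2(Ser181) or anti-IκBα, then with secondary Ab for 1 h. Bands were read by infrared imaging.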

Another experiment deals with unstimulated RASF. The experiment in a line: Basal IL-6 production in RASF. The class given is cell-based, patients with rheumatoid arthritis. The settings on record: pretreated 2 h, vehicle 18 h, IKK-2 11-mer. The procedure, abridged:
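Commercial RASF were seeded at 1.5 × 10^4 cells/well in high-glucose DMEM with 15% defined bovine serum and 50 μg/ml gentamicin, attached overnight, then switched to DMEM with 1% serum. Cells were pretreated 2 h with increasing test compound concentrations, then given vehicle for 18 h. Secreted IL-6 was measured by MSD; cytotoxicity by Alamar Blue. Expressed as % of untreated cells; mean ± S.D., ≥3 determinations.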

Another experiment deals with NEMO-(2-200) (UniProt Q9Y6K9). The experiment in a line: fluorescence polarisation.
NEMO-(2-200), sequence (Q9Y6K9 2-200): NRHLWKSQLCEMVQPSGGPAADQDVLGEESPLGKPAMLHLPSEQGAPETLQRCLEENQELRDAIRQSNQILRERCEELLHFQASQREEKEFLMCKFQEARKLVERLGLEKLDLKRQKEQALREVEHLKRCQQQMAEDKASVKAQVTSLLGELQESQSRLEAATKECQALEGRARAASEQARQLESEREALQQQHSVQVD
Experiment [5] concerns the target GST-NEMO-(2–200) and biotinylated IKK-1/2 chimeric 44-mer peptide (Homo sapiens, UniProt Q9Y6K9). Briefly: Time-resolved FRET binding assay.
For another experiment, the system named is IKK complex. The experiment in a line: Native PAGE / Western blot: release of IKK-2 from an IKK complex in RASF. Type of experiment: cell-based, patients with rheumatoid arthritis. The conditions noted are these: 30 min peptide, then IL-1β 10 min, IKK-2 11-mer.

GST-NEMO-(2–200), sequence (Q9Y6K9 2-200): as above
GST-NEMO-(2–200) and IKK-2-FLAG, sequence (Q9Y6K9 2-200): as above
GST-NEMO-(2–200) and biotinylated IKK-1/2 chimeric 44-mer peptide, sequence (Q9Y6K9 2-200, change not shown): as the sequence (Q9Y6K9 2-200) above

Usually pIC50 stands for the IC50 on a negative log10 scale, so that one unit is a factor of ten. High values mean a small IC50, low ones a large IC50. In the experiment with GST-NEMO-(2–200), “Antennapedia homeodomain-conjugated IKK-2 11-mer NBD peptide (WT)” showed a pIC50 of under 4.00 and a percent inhibition at 100 μM of 40%.

As usually defined, the inhibition is the share of the control response that was lost under treatment. Turning to “DRQIKIWFQNRRMKWKKTALDWSWLQTE [WT NBD peptides]”, in the experiment on NEMO-IKK-2 interactions, the “NEMO-IKK-2 interactions (PLA), unstimulated” value was “inhibited NEMO-IKK-2 interactions in unstimulated cells”. Further, the inhibition at 100 µM in experiment [1] stood at 40%. Moreover, in the experiment with NF-κB reporter gene [2], the “NF-κB reporter gene activity, stimulated” value is “inhibited NF-κB reporter gene activity”. Further, in the experiment with LPS-stimulated PBMC, the “LPS-induced production of IL-6” value is reported as “completely blocked”. For the same substance, in the experiment on IRAK-1, TAK-1, IκBα, p65, the “IRAK-1 fate (disappearance of band)” value is recorded as “no effect”, the TAK-1 phosphorylation result was “no effect” and the “IκBα degradation (30 min pretreatment)” value is on record as “inhibited IκBα degradation in a concentration-dependent manner”. In addition, the “NF-κB reporter gene activity, basal” value with NF-κB reporter gene [3] is “did not inhibit basal reporter gene activity”. The “basal cytokine production (TNF-α and IL-6), PBMC” value in the experiment with unstimulated PBMC is “neither WT nor mutant NBD peptides had an inhibitory effect; also recorded: slight increase in basal cytokine production”. The “IL-1β-induced IL-6 production” value in the experiment with IL-1β-stimulated RASF was “completely blocked”. Moreover, in the experiment on NEMO-IKK-2 complex, the “relative concentration of IKK-2 in the immunoprecipitated complex” value is on record as “no significant effect”. For the same substance, in [4], the “cytokine-induced release of glycosaminoglycans” value is reported as “inhibited”. In the experiment with IKK-2 (Ser^181); IκBα, the “IKK-2 phosphorylation at Ser^181” value was “inhibited” and the IκBα degradation entry is “inhibited”. Moreover, in the experiment on unstimulated RASF, the “basal IL-6 production, RASF” value is “neither WT nor mutant NBD peptides had an inhibitory effect; also recorded: slight increase in basal cytokine production”.

With “IKK-2 45-mer mutant (W739A and W741A) (peptide)”, the pIC50 in the experiment with NEMO-(2-200) and with GST-NEMO-(2–200) was under 6.00 throughout.

“PAKKSEELVAEAHNLCTLLENAIQDTVREQDQSFTALDWSWLQTE [IKK-2 45-mer]” showed a pIC50 in experiment [5] of 8.15 to 9.00.

For the substance TALDASALQTE [mutant NBD peptides], in the experiment on IRAK-1, TAK-1, IκBα, p65, the “IRAK-1 fate (disappearance of band)” value is given as “failed”, the TAK-1 phosphorylation entry is reported as “failed” and the “IκBα degradation (30 min pretreatment)” value was “failed to protect IκBα from degradation”. Besides, the “basal cytokine production (TNF-α and IL-6), PBMC” value in the experiment with unstimulated PBMC is recorded as “neither WT nor mutant NBD peptides had an inhibitory effect”. The “release of IKK-2 from IKK complex, IL-1β-treated” value with IKK complex was “WT but not mutant NBD peptides led to the appearance of an IKK-2 band distinct from the complex; also recorded: WT but not mutant NBD peptides resulted in the release of IKK-2”. In [4], the “cytokine-induced release of glycosaminoglycans” value is on record as “WT but not mutant NBD peptides inhibited”. In the experiment with IKK-2 (Ser^181); IκBα, the “IKK-2 phosphorylation at Ser^181” value was “WT but not mutant NBD peptides inhibited” and the IκBα degradation result was “WT but not mutant NBD peptides inhibited”. The “basal IL-6 production, RASF” value in the experiment with unstimulated RASF is “neither WT nor mutant NBD peptides had an inhibitory effect”.
